aDG glyco act: increases alpha dystroglycan glycosylation | Pro5-aDG cells, alpha-DG glycosylation AlphaScreen (IIH6); 0% Pro5, 100% B10-LARGE cell signal | AID 624168 | 360,000 compounds, 0.22% hits | activation, % at 10 µM;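 active = activation of at least 8% versus controls, or a plate z-score of at least 8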;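 also: Pro5 are CHO cells carrying HIG-tagged alpha-DG that lacks glycosylation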
TPT1 inh: C. albicans TPT1 enzyme inhibition; 300,000 compounds, 0.81% hits; inhibition, % at 5 µM; recombinant caTPT1, FP RNA substrate dephosphorylation; AID 1962;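 active = inhibition above the mean of all tested compounds plus 3 SD, set per screening campaign, cut at about 24% in these data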;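 also: plate controls were DMSO alone for no effect and ferristatin control at 100 nM for full effect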
Rpn11 inh: blocks the human proteasome subunit Rpn11; O00487; human 26S proteasome, Ub4-pepOG fluorescence polarization; 20S core pre-blocked with epoxomicin; inhibition, % at 20 µM; 360,000 compounds, 0.59% hits; AID 588493;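 active = inhibition at 20 µM, scaled to each plate's controls, above about 33%, limit read from the data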
Target sequence (O00487 whole entry, looked up): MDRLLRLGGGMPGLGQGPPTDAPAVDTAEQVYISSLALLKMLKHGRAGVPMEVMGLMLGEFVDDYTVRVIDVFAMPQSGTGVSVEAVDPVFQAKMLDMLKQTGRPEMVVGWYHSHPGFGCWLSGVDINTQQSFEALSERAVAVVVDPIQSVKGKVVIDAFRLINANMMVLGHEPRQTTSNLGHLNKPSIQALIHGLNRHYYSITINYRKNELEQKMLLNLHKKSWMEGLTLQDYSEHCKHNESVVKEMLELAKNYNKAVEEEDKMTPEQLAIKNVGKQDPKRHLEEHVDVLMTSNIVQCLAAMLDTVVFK
HNF4A DNA FP: change in binding of human HNF4 alpha to DNA. P41235. HNF4a-FITC DNA binding, fluorescence polarization, 1 h. activity change, % at 10 µM. 360,000 compounds, 0.3% hits; in the data active = activity change above about 30%, passing the limit was not always enough
CSN deneddyl inh: inhibitors of human CSN-mediated cullin deneddylation | inhibition, % at 12.5 µM | Purified CSN, SCF-Nedd8-OG deneddylation, fluorescence polarization | Q92905 | 360,000 compounds, 0.38% hits;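 active = pattern-corrected inhibition above about 35%, with an unprinted fluorescence ratio check between 0.5 and 1.5, limit read from the data, passing the limit was not always enough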;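 also: 0% = enzyme with substrate and 100% = substrate without enzyme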
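Detection – fluorescence polarization · System – HEK293T-derived human Csn5 enzyme · Controls – substrate-only high control, full reaction low control · Timing – 90 min, room temperature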
Xi reactivation: X-chromosome reactivation activator; XiGFP mouse fibroblasts, % GFP-positive cells imaging, 3 d; cells co-treated with 5-aza-dC sensitizer; scaled so ellipticine positive control = 100%; activation, % at 7.58 µM; 360,000 compounds, 0.055% hits;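 active = mean normalized replicate activation at least 10% and every replicate at or above 10%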;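 also: 0% = median of on-plate neutral control wells and 100% = ellipticine 6 µM median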
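Material: XiGFP fibroblasts, SV40-immortalized. Buffer or medium: DMEM plus 5-aza-dC sensitizer. Compound: single concentration per compound, delivered by pin transfer. Times: 3 days compound exposure. Controls: ellipticine 6 µM.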
aDG conf: alpha-DG glycosylation activation, confirmation | shares compounds with aDG glyco act | Pro5-aDG cells, IIH6 AlphaLISA; scaled to LARGE-overexpressing B10 cells as 100% | activation, % at 10 µM (by protocol) | 600 compounds, 17% hits;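 active = activation of at least 7% in one or more replicates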;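 also: cells exposed to compound for two days before detection; 0% = DMSO-treated Pro5 cells and 100% = DMSO-treated B10-LARGE cells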
* hit, by the source's call; · = no result given. Compounds with a hit are over-represented: about 1.3% of the library has one in this group of screens.

SMILES	aDG glyco act	TPT1 inh	Rpn11 inh	HNF4A DNA FP	CSN deneddyl inh	Xi reactivation	aDG conf
CCN1/C(=C\C(=S)Nc2ccccc2)Sc2ccccc21	0.5	-3.1	11.3	14.1	-0.1	0.1	·
Cc1csc(SCC(=O)Nc2cc(S(=O)(=O)N3CCCC3)ccc2Cl)n1	0.0	3.1	3.0	-1.1	2.2	·	·
Cc1ccccc1-c1cccc([C@@H]2C[C@H]3[C@H](CON3C)CN2S(=O)(=O)c2ccccc2C)c1	6.0*	·	2.4	-1.0	5.1	·	0.2
CC(=O)N1[C@H](C(=O)NCCCN(C)C)[C@@H](CO)[C@@H]2Cn3c(ccc(-c4cccc(F)c4)c3=O)[C@@H]21	·	·	·	·	·	-0.1	·
C[C@@H]1CN([C@H](C)CO)S(=O)(=O)c2ccc(C#CCN(C)C)cc2O[C@H]1CN(C)C(=O)C1CC1	·	·	·	·	·	-0.3	·
CN1C/C(=C/c2ccncc2)C(=O)/C(=C/c2ccncc2)C1	0.0	-1.9	1.1	-0.3	3.8	1.4	·
c1ccc2oc(NC3=NCN(C4CCCCC4)CN3)nc2c1	-0.2	-1.8	-5.1	4.7	1.5	0.6	·
COc1ccc(C(=O)Nc2cc(C(C)=O)c(C)oc2=O)cc1	-0.1	-4.5	-1.4	0.6	-1.9	0.0	·
Cc1cccc(NC(=O)c2ccc([N+](=O)[O-])s2)c1C	10.1*	0.8	1.9	-4.5	-4.5	0.0	1.4
CN(C)c1nc(-c2cn(CCC#N)c3ccccc23)cs1	5.1*	-13.9	-16.6	-14.6	-3.2	0.2	2.0
CCN(CC)S(=O)(=O)c1ccc(C)c(NC(=S)N2CCN(C/C=C/c3ccccc3)CC2)c1	8.6*	-2.8	6.9	-2.0	-1.0	-0.2	0.8
CCOC(=O)c1cnc(-n2nc(C)cc2C)nc1Nc1ccc(O)cc1	-0.1	-0.6	-3.4	2.1	-2.4	0.6	·
OC[C@@H]1CN(Cc2ccc(-c3ccccc3)cc2)C[C@H](n2cnc3c(NC4CCC4)ncnc32)O1	7.6*	·	-4.9	-5.5	5.5	0.1	1.7
COc1ccc2c3c(n(C)c2c1)[C@@H](CO)NCC31CCN(S(=O)(=O)c2ccccc2)CC1	·	·	·	·	·	0.2	·
O=C1NC(=S)SC1=Cc1cccs1	0.2	·	2.1	8.5	-0.1	0.1	·
CC(=O)c1ccc(NC(=O)c2cn(-c3ccccc3)nc2-c2ccncc2)cc1	-0.1	4.3	5.3	-2.0	-0.1	·	·
CC(C)C[C@H]1COCCS(=O)(=O)N1Cc1ccccc1F	6.1*	-1.7	0.8	-2.7	4.3	0.3	-0.4
CCN(CC)CCCN(C(=O)c1ccccc1F)c1nc(-c2ccc(OC)cc2)cs1	4.0*	-0.3	-2.4	0.3	0.9	0.1	1.9
Cc1cc(NC(=O)Cc2ccccc2)c2ccccc2n1	7.5*	-1.8	-2.6	4.0	7.2	0.0	0.5
C[C@@H]1CN([C@H](C)CO)C(=O)c2cc(NC(=O)NC3CCCCC3)ccc2O[C@H]1CN(C)S(=O)(=O)c1cccs1	·	·	·	·	·	0.1	·
CCc1ccccc1NC(=O)COC(=O)c1c(C)nsc1NC	4.0*	·	6.2	2.4	-0.7	-0.1	0.1
CCN(CC)S(=O)(=O)c1ccc(=O)n(CC(=O)N2Cc3ccccc3CC2C(N)=O)c1 (stereo unspecified)	3.4*	·	-0.1	-1.3	1.4	0.1	-1.0
CCN(CC)S(=O)(=O)c1ccc2[nH]c(=O)cc(C(=O)Nc3cccc(C(C)=O)c3)c2c1	9.2*	-0.1	-2.1	-2.1	2.6	0.0	-0.6
CC(C)C[C@H]1COCn2nncc2CC[C@@H](Cc2ccccc2)C(=O)N1	·	·	·	·	·	0.1	·
CC1CCCC(C)N1C(=O)CSc1nnnn1Cc1ccccc1 (stereo unspecified)	5.6*	0.7	-1.9	3.5	-5.3	·	-0.7
COc1ccc(NC(=O)CN(C)C(=O)c2cccc(-n3cccc3)c2)cc1	-0.1	-0.1	-20.1	25.6	30.4	0.0	·
CCOC(=O)c1ccc(NC(=O)COc2ccccc2CNCCc2ccccc2)cc1	5.8*	-0.7	-1.1	-3.0	7.5	0.0	2.6

Source: PubChem (several laboratories)
